Source: ChEMBL document CHEMBL4028848, “Discovery of N-{4-[5-(4-Fluorophenyl)-3-methyl-2-methylsulfanyl-3H-imidazol-4-yl]-pyridin-2-yl}-acetamide (CBS-3595), a Dual p38α MAPK/PDE-4 Inhibitor with Activity against TNFα-Related Diseases” (J Med Chem, 2017)
Each block holds one compound with its values, some of them ahead of it. Calls of active or inactive are those of the source. The calls are words filed in the database; no cut-off is given here.

Columns and labels:
[1] = biological target: Mitogen-activated protein kinase 1 (Homo sapiens) (UniProt P28482); assay: Inhibition of MAPK1 (unknown origin) at 10 uM
Sequence of Mitogen-activated protein kinase 1 (Homo sapiens) (P28482 whole entry): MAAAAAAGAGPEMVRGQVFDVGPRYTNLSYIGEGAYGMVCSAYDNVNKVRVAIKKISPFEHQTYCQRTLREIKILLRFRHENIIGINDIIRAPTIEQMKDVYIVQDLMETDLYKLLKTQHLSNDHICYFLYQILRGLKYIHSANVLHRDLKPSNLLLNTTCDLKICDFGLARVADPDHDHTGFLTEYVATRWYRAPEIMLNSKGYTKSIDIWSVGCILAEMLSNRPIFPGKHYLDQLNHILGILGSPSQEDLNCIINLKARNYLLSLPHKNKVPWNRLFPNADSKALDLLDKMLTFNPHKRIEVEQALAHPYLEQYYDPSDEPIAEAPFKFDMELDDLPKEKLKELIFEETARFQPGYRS

[2] = system: Canis familiaris; assay: Cmax in Beagle dog assessed as 4-(4-(4-fluorophenyl)-1-methyl-2-(methylsulfinyl)-1H-imidazol-5-yl)pyridin-2-amine level at 40 mg/kg, po by LC-MS/MS analysis; assay type: ADME, organism-based, Canis lupus familiaris; parameters: dose 40 mg/kg, route oral; settings: in vivo
Procedure, shortened: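 Toxicokinetics from a maximum-tolerated-dose study in four Beagle dogs given 40 mg/kg orally. Plasma levels of both parent and its predominant metabolite were monitored.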

[3] = system: Liver; assay: Drug level in rat liver microsomes treated with CBS-3595 at 10 to 100 uM; assay type: ADME, microsome
Procedure, shortened: (§1)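 Test compound incubated at 10, 30 and 100 μM with liver microsomes from rat, Cynomolgus monkey or human, and metabolites monitored.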

[4] = system: Saccharomyces cerevisiae; assay: Inhibition of yeast CK1 at 10 uM relative to control
[5] = biological target: Dual specificity mitogen-activated protein kinase kinase 4 (Homo sapiens) (UniProt P45985); assay: Inhibition of MKK4 (unknown origin) at 10 uM relative to control
Sequence of Dual specificity mitogen-activated protein kinase kinase 4 (Homo sapiens) (P45985 whole entry): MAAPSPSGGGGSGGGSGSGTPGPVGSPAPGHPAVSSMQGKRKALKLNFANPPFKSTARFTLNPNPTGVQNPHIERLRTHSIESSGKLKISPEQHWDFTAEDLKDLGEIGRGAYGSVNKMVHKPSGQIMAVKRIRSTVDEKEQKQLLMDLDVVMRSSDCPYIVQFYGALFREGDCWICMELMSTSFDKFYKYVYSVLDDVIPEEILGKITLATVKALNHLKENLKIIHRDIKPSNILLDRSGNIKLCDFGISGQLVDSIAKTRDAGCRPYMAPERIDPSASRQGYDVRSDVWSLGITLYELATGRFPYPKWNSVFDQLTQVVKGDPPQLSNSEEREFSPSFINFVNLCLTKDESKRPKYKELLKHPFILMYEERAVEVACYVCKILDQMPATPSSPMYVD

[6] = biological target: Tyrosine-protein kinase Lyn (Homo sapiens) (UniProt P07948); assay: Inhibition of Lyn (unknown origin) at 10 uM relative to control
Sequence of Tyrosine-protein kinase Lyn (Homo sapiens) (P07948 2-512 limits assumed): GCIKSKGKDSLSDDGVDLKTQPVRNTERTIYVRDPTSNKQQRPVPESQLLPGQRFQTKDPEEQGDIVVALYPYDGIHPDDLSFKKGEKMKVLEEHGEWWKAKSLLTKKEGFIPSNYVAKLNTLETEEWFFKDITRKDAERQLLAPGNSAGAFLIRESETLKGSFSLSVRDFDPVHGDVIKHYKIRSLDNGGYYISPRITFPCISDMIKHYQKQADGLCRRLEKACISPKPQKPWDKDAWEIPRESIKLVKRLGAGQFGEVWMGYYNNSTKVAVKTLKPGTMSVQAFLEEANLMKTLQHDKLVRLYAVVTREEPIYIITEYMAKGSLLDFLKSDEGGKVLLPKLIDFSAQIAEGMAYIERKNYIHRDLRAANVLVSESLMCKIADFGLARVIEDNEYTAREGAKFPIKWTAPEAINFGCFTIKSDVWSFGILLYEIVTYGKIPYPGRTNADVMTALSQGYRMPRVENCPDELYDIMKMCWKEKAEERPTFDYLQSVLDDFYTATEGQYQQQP

[7] = system: Rattus norvegicus; assay: In vivo inhibition of P38 MAPKalpha in Sprague-Dawley rat assessed as decrease in LPS-stimulated TNFalpha level in serum at 1 mg/kg, po pretreated for 1 hr followed by LPS addition measured after 2 hrs relative to control; assay type: functional
Procedure, shortened: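 Sprague–Dawley rats (8/group) were dosed orally with vehicle or 1, 3 or 10 mg/kg. LPS 0.1 mg/kg i.v. was given 1 h after dosing. Blood was collected 2 h later and serum TNFα measured. Inhibition was calculated relative to the mean of vehicle-treated animals.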

[8] = system: Cynomolgus monkey; assay: In vivo inhibition of P38 MAPKalpha in po dosed cynomolgus monkey assessed as decrease in TNFalpha level in LPS-stimulated whole blood pretreated for 4 weeks followed by ex vivo LPS addition measured on day 27; assay type: functional, organism-based; settings: Macaca fascicularis
[9] = system: Cynomolgus monkey; assay: In vivo inhibition of P38 MAPKalpha in cynomolgus monkey assessed as decrease in TNFalpha level in LPS-stimulated whole blood at 12 mg/kg, po pretreated followed by LPS addition measured after 1 day relative to control; assay type: functional; settings: Macaca fascicularis
Procedure, shortened: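 Cynomolgus monkeys were dosed orally, then whole blood was stimulated ex vivo with LPS. TNFα release was compared with vehicle-dosed animals.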

[10] = system: Liver; assay: Drug metabolism in rat liver microsomes assessed as 4-(4-(4-fluorophenyl)-1-methyl-2-(methylsulfinyl)-1H-imidazol-5-yl)pyridin-2-amine formation at 10 to 100 uM; assay type: ADME, microsome; procedure, shortened: as §1
[11] = system: Liver; assay: Drug metabolism in rat liver microsomes assessed as 4-(4-(4-fluorophenyl)-1-methyl-2-(methylsulfonyl)-1H-imidazol-5-yl)pyridin-2-amine formation at 10 to 100 uM; assay type: ADME, microsome; procedure, shortened: as §1
[12] = system: Liver; assay: Drug metabolism in human liver microsomes assessed as N-(4-(4-(4-fluorophenyl)-1-methyl-2-(methylsulfinyl)-1H-imidazol-5-yl)pyridin-2-yl)acetamide formation at 10 to 100 uM; assay type: ADME, microsome; procedure, shortened: as §1
[13] = Drug uptake in LPS-stimulated female Lewis rat serum at 10 mg/kg, po pretreated for 1 hrs followed by LPS addition measured after 1.5 hrs post dose; assay type: ADME, organism-based; settings: read-out: Drug uptake
Procedure, shortened: (§2)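 Female Lewis rats, n = 8/group, dosed orally at 10 mg/kg at 1, 3 or 5 h before LPS challenge. Serum aliquots taken 1.5 h after LPS were used to measure drug concentration.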

[14] = system: Rattus norvegicus; assay: Antiarthritic activity in Lewis rat assessed as decrease in collagen-induced arthritic score at 50 mg/kg, po qd administered for 10 days; assay type: functional, organism-based
Procedure, shortened: (§3)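 Collagen-induced arthritis in male Lewis rats (5–6 per group). Groups received vehicle, dexamethasone 1 mg/kg, test item 50 mg/kg once daily, or 25 mg/kg twice daily for 10 days. Body weight, arthritic score and paw volume were monitored, and serum COMP was measured at the end.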

[15] = system: Rattus norvegicus; assay: Antiarthritic activity in Lewis rat assessed as collagen oligomeric matrix protein level in serum at 50 mg/kg, po qd administered for 10 days (Rbv = 0.17 +/- 0.02 U/l); assay type: functional; procedure, shortened: as §3
[16] = system: Mus musculus; assay: Antiarthritic activity in human TNF transgenic mouse model assessed as reduction in cartilage damage at 20 to 50 mg/kg/day, po for 10 weeks; assay type: functional, organism-based
Procedure, shortened: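 Heterozygous human TNF transgenic mice (8 per group) were dosed orally for ten weeks with 20 or 50 mg/kg/day as a methylcellulose suspension, alongside vehicle and infliximab i.p. controls. Joint swelling and grip strength were scored weekly, and hind paws were examined histologically at the end.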

[17] = Cmax in mongrel dog at 30 mg/kg, po by LC-MS/MS analysis; assay type: ADME, organism-based, Canis lupus familiaris; parameters: dose 30 mg/kg, route oral; settings: in vivo
Procedure, shortened: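 Oral single-dose PK; plasma concentrations of parent and metabolite measured. Dogs: blood sampled 0.25 to 24 h after dosing. Humans: healthy subjects, placebo-controlled single-blind randomized consecutive dosing, plasma sampled predose and 0.25–36 h post dose. 10 mg also given fasting and fed in crossover. Parameters derived from individual concentration–time profiles.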

[18] = AUC (0 to t) in mongrel dog at 30 mg/kg, po by LC-MS/MS analysis; assay type: ADME, organism-based, Canis lupus familiaris; settings: in vivo
Procedure, shortened: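 Two mongrel dogs received a single oral dose of 30 mg/kg. Blood was sampled from 0.25 to 24 h and plasma parent concentrations were determined.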

[19] = Tmax in female Sprague-Dawley rat at 30 mg/kg, po by LC-MS/MS analysis; assay type: ADME, organism-based; settings: in vivo
[20] = Half life in cynomolgus monkey at 20 mg/kg, po measured on day 1 and 27 post dose by LC-MS/MS analysis; assay type: ADME, organism-based, Macaca fascicularis; settings: in vivo
Procedure, shortened: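 Cynomolgus monkeys were dosed orally at 6, 12 and 20 mg/kg daily in a 4-week toxicity study. Blood was sampled from 0.5 to 24 h post dose on days 1 and 27. Individual profiles of parent and metabolite gave Tmax, Cmax, T1/2 and AUC0–24.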

[21] = system: Rattus norvegicus; assay: Toxicity in rat assessed as soft feces at 30 to 300 mg/kg, po administered as single dose; assay type: organism-based; settings: in vivo
[22] = system: Rattus norvegicus; assay: Toxicity in Sprague-Dawley rat assessed as increase in histopathological changes at 150 mg/kg, po administered via gavage for daily 28 days followed by 2 weeks off without dosing; assay type: organism-based; settings: in vivo
[23] = system: Escherichia coli; assay: Genotoxicity in Escherichia coli in absence of S9 fraction by Ames test; assay type: toxicity
Procedure, shortened: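 Bacterial reverse mutation (Ames) test in S. typhimurium and E. coli strains, run with and without S9 mix.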

[24] = system: Bone marrow cell; assay: Clastogenicity in mouse bone marrow cells by microneucleus test; assay type: toxicity, cell-based
Procedure, shortened: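 In vivo micronucleus test in mouse bone marrow.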

[25] = Drug excretion in human urine at 10 to 50 mg, po administered as single dose up to 36 hrs; assay type: ADME, organism-based; settings: read-out: Drug excretion
Procedure, shortened: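 Healthy subjects, single oral dose. Urine collected at 0–6, 6–12, 12–24 and 24–36 h post dose and analysed for parent and metabolite. Excreted amount expressed relative to administered dose.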

[26] = Drug uptake in LPS-stimulated female Lewis rat serum at 10 mg/kg, po pretreated for 3 hrs followed by LPS addition measured after 1.5 hrs post dose; assay type: ADME, organism-based; settings: read-out: Drug uptake; procedure, shortened: as §2
[27] = system: Serum; assay: Drug uptake in male Lewis rat serum at 10 mg/kg, po by LC-MS/MS analysis; assay type: ADME, organism-based; settings: in vivo
Procedure, shortened: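 Male Lewis rats were dosed orally at 10 mg/kg 1 h before an i.v. LPS challenge of 0.1 mg/kg. Serum drug concentration was measured 1.5 h after LPS.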

[28] = system: Rattus norvegicus; assay: Toxicity in single po dosed rat assessed as increase in peak inspiratory flow at 100 to 300 mg/kg, po administered as single dose; assay type: organism-based; settings: in vivo

inhibition [1]: inactive
Cmax [2]: 5.1 µM
Drug metabolism [3]: Metabolite_Detected
SMILES: Cn1c([S+](C)[O-])nc(-c2ccc(F)cc2)c1-c1ccnc(N)c1 (stereo not drawn)

SMILES: CC(=O)Nc1cc(-c2c(-c3ccc(F)cc3)nc([S+](C)[O-])n2C)ccn1 (stereo not drawn)
inhibition [4]: 97%
inhibition [5]: 37%
inhibition [6]: 31%
inhibition in vivo at 1 mg/kg [7]: 43%
inhibition [8]: Dose-dependent effect
inhibition in vivo at 12 mg/kg [9]: 50%
Drug metabolism [10]: Metabolite_Detected
Drug metabolism [11]: Metabolite_Detected
Drug metabolism [12]: Metabolite_Detected
concentration at 1.5 h [13]: 237 ng/mL
Activity [14]: Active
Activity [15]: 0.08 U/L
Activity [16]: Active
Cmax [17]: 14.3 µM
AUC(0-t) [18]: 95 µM·h
Tmax [19]: 2 h
half-life [20]: 4.8 h
Activity [21]: Toxic
Activity [22]: Toxic
Activity [23]: Non-Toxic
Activity [24]: Non-Toxic
dose excreted at 36 h [25]: 6%
concentration at 1.5 h [26]: 526 ng/mL
Drug uptake [27]: 689 ng/mL
Activity [28]: Toxic
